Reference: article PMC10012268 (ACS Infectious Diseases, 2023)

How the values were obtained:
[1] = Liver microsome stability, human; type: in vitro ADME
[2] = Hepatocyte stability, rat; type: in vitro ADME; conditions: pooled rat hepatocytes
Outline: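 Test compound (1 μM) in Krebs–Henseleit buffer was incubated with pooled rat hepatocytes (1 × 10^6 cells/mL) at 37 °C, 5% CO2, with samples from 0 to 90 min. Reactions were quenched with ice-cold acetonitrile and centrifuged, and supernatants were analysed by LC–MS/MS. Half-life and CLint were derived from parent remaining. Run in duplicate.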

[3] = Kinetic aqueous solubility; type: physicochemical; conditions: kinetic in PBS
Outline: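 Miniaturised shake flask: test compound (200 μM) in PBS pH 7.4 was shaken at 600 rpm, 25 °C for 2 h, filtered, and the filtrate half-diluted in acetonitrile. Run in duplicate.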

LogD at pH 7.4 = type: physicochemical; conditions: 1-octanol/phosphate-buffered saline (1:1, v/v)
Pf Dd2 parental line = assay: 3H-hypoxanthine 72 h assay, Dd2 parental line; type: cell-based; conditions: Plasmodium falciparum, DD2, read-out: Pf Dd2 EC50, Dd2 parental line, 3H-hypoxanthine 72 h; average of two experiments
K1 = assay: 3H-hypoxanthine 72 h assay, K1; type: cell-based; conditions: Plasmodium falciparum, K1, read-out: Pf multidrug-resistant strain EC50 K1
NF54 = assay: 3H-hypoxanthine 72 h assay, NF54; type: cell-based; conditions: Plasmodium falciparum, NF54, read-out: Pf multidrug-resistant strain EC50 NF54
RF12 = assay: 3H-hypoxanthine 72 h assay, RF12; type: cell-based; conditions: Plasmodium falciparum, read-out: Pf multidrug-resistant strain EC50 RF12
7G8 = assay: 3H-hypoxanthine 72 h assay, 7G8; type: cell-based; conditions: Plasmodium falciparum, 7G8, read-out: Pf multidrug-resistant strain EC50 7G8
[4] = system: P. falciparum NF54 female gametes; assay: Dual gamete formation assay; type: cell-based; conditions: Plasmodium falciparum, NF54, read-out: female gamete EC50
Outline: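 Stage V NF54 gametocyte cultures with >0.2% exflagellation were diluted to 12.5 million cells/mL in gametocyte medium containing 10% human serum and no Albumax. They were dispensed warm (625,000 cells/well) onto the test compound. After ookinete medium was added, plates went to 4 °C for 4 min and then 28 °C for 5 min, followed by 24 h at 28 °C in the dark. Female gametes (Pfs25) were scored from one fluorescence image per well.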

P. berghei EEFs = assay: Exoerythrocytic stage assay; type: cell-based; conditions: Plasmodium berghei, 48 h, read-out: Pb liver stage EEFs EC50 (SD)
HepG2 = HepG2 host cell viability in the liver stage panel; type: cell-based; conditions: Homo sapiens, HepG2, 48 h, read-out: HepG2 EC50 (liver stage)
[5] = system: drug-resistant P. falciparum strains; assay: Profiling against a selection of multidrug-resistant parasites; type: cell-based, Plasmodium falciparum
Outline: (§1)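 Asexual blood-stage parasites in hypoxanthine-free RPMI 1640 with HEPES, NaHCO3, neomycin (100 μg/mL) and Albumax II (5 g/L). Infected blood (0.3% parasitemia, 2.5% hematocrit) was exposed to a 10-point serial dilution at 37 °C under 93% N2/4% CO2/3% O2. After 48 h, [3H]-hypoxanthine (0.5 μCi/well) was added for 24 h more. Scintillation cpm were normalised to untreated controls, and logit regression gave values as means of two experiments.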

[6] = system: P. falciparum 3D7 parasites; assay: P. falciparum 3D7 asexual-stage parasite LDH viability assay; type: cell-based, Plasmodium falciparum; conditions: 3D7 parasite EC50 compared to 17
[7] = Liver microsome stability, mouse; type: in vitro ADME; conditions: pooled mouse liver microsomes
Outline: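 Test compound (1 μM, phosphate buffer) was incubated with pooled mouse liver microsomes (0.5 mg/mL) at 37 °C, with and without an NADPH regeneration system, sampling at 0, 5, 20, 30, 45 and 60 min. Run in duplicate.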

[8] = system: 41 resistant 3D7 P. falciparum populations (V259L cyt b Qo site mutation); assay: LDH growth assay against 41 resistant populations; type: cell-based; conditions: Plasmodium falciparum, 3D7, read-out: EC50 against all three populations
Outline: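 Three 3D7 clonal populations were selected by exposure to test compound starting at 2 × EC50, monitored by Giemsa smears and stepped up after recovery. Synchronised ring-stage parasites were then grown 72 h on predispensed compound in RPMI/AlbuMAX and frozen at −80 °C overnight. LDH activity was read with APAD/NBT absorbance at 650 nm.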

[9] = system: Pf Dd2 strain with an I22L mutation in the Qi site cyt b; assay: 3H-hypoxanthine 72 h assay, Dd2 cyt b; type: cell-based, Plasmodium falciparum
Outline: as §1

[10] = system: Pf SB1-A6 strain with a CNV (∼2-fold) and a C276F mutation in DHODH; assay: SB1-A6 asexual-stage assay; type: cell-based; conditions: Plasmodium falciparum, 72 h, read-out: SB1-A6 EC50
Outline: (§2)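 Parasites were sorbitol-synchronised one cycle before setup. Ring stages at 0.5% parasitemia and 2% hematocrit were plated onto twofold compound dilutions and incubated at 37 °C for 72 h. Cells were fixed in 0.25% glutaraldehyde (RT, 30 min), stained with 2.5× SYBR Green (37 °C, 30 min) and counted by flow cytometry. EC50 is the average of three independent experiments.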

[11] = system: Pf Dd2 expressing ScDHODH; assay: ScDHODH asexual-stage assay; type: cell-based; conditions: Plasmodium falciparum, DD2, 72 h, read-out: Dd2 ScDHODH EC50
Outline: as §2

[12] = system: mitochondrial electron transport chain of P. falciparum 3D7 asexual parasites; assay: ETC biosensor / oxygen consumption rate; type: cell-based, Plasmodium falciparum
Outline: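 Magnet-purified trophozoite-infected RBCs were saponin-released (0.05%, 37 °C, 3 min) and washed. Parasites were suspended in MAS buffer with 25 mM malate and 0.002% digitonin and seeded at 5 × 10^6 per Cell-Tak-coated well (800g, 10 min). Seahorse XFe96 OCR was read at baseline, after test compound (5 μM final), after TMPD (0.2 mM) with ascorbate (2 mM), then after NaN3 (10 mM). Each cycle was 20 s mix, 1 min wait, 2.5 min measure.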

| SMILES | hepatocyte CLint at 1 μM [2] | logD at 2 h (LogD at pH 7.4) | EC50 (Pf Dd2 parental line) | EC50 (K1) | EC50 (NF54) | EC50 (RF12) | EC50 (7G8) | potency against each drug-resistant strain compared to the Dd2 and NF54 wild-type parasites [5] | further results |
| --- | --- | --- | --- | --- | --- | --- | --- | --- | --- |
| CCOC(=O)c1cn(CC)c2cc(N3CCC(C)CC3)c(F)cc2c1=O [Compound 21, Ethyl 1-Ethyl-6-fluoro-7-(4-methyl-1-piperidyl)-4-oxo-quinoline-3-carboxylate] | > 92.4 µL/min/1e6 cells | 3.2 | 55 nM | 48 nM | 65 nM | 20 nM | 38 nM | equipotent | liver microsomes human CLint [1]: 205.2 µL/min/mg; aqueous solubility pH 7.4 [3]: 22.9 μM; EC50 [4]: > 25000 nM; EC50 (P. berghei EEFs): 24 nM; EC50 (HepG2): > 50000 nM |
| CCn1cc(-c2nc(C)no2)c(=O)c2cc(F)c(N3CCC(Cc4ccccc4)CC3)cc21 [Compound 41, 7-(4-Benzyl-1-piperidyl)-1-ethyl-6-fluoro-3-(3-methyl-1,2,4-oxadiazol-5-yl)quinolin-4-one] | 24.7 µL/min/1e6 cells | 4.2 | 4 nM | 5 nM | 5 nM | 2 nM | 3 nM | equipotent | fold more potent than 17 [6]: 2 fold; microsomal CLint at 1 μM [7]: 44.1 µL/min/mg; EC50 [8]: ~800 nM; difference in sensitivity between the ELQ-300 resistant Dd2 strain and the Dd2 parental strain [9]: no difference in sensitivity; EC50 [10]: 480 nM; EC50 [11]: 860 nM; OCR upon addition of TMPD ([12]; after compound (5 μM), TMPD (cytochrome c electron donor) added): rescued; effect on malate-dependent oxygen consumption rate (OCR) ([12]; compounds at 5 μM, malate as the energy source): significantly reduce the OCR |
